Data on 1 compound can be found in publication PMC12376879 (RSC Advances, 2025).

The test deals with human serum albumin (HSA) (Homo sapiens, UniProt P02768). Briefly: Isothermal titration calorimetry with HSA. Type of test: binding. In outline: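 HSA (60 μM) in the sample cell, titrated with test compound from the syringe. All solutions were in 5% DMSO in 20 mM phosphate buffer, pH 7.4, with the same solution in the reference cell. Concentrations were set by A280. The run was 19 injections (0.4 μl, then 18 × 2 μl) at 150 s intervals, stirring at 750 rpm. Ligand-into-buffer dilution heats were subtracted. Ka, n, ΔH and ΔS were fitted; ΔG was calculated from them.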

SMILES strings stand for the structures.

Chain of human serum albumin (HSA) (P02768 25-609): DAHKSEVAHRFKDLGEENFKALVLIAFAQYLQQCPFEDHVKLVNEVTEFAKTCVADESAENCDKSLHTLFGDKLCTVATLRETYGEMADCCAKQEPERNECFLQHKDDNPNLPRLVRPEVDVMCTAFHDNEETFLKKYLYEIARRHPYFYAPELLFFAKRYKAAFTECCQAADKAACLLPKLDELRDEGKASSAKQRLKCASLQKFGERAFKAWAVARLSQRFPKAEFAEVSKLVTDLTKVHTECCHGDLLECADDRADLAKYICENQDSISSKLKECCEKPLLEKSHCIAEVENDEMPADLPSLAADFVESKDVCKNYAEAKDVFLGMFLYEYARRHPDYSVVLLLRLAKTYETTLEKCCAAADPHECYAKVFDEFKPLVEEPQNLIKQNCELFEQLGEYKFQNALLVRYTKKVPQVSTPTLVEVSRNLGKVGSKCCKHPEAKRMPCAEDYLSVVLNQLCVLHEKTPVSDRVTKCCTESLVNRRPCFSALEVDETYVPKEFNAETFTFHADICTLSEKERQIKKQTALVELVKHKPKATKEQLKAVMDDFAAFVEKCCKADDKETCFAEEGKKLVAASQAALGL

Turning to `Cc1ccnc2c1NC(=O)c1cccnc1N2C1CC1` [nevirapine], where the note is “298 K, HSA”, the “Enthalpy (ΔHm), ITC” value is -2.53 kcal/mol; the “Gibbs free energy (ΔGm), ITC” value is -6.84 kcal/mol; the “Stoichiometry (n), ITC” value is listed as 0.9. Also, under “calculated from ITC results”, the “Entropy (ΔS) of binding to HSA” value was “+60.4 J K^−1 mol^−1”.
